Measurements from different studies.
Lines come from different studies, so protocols differ.
Target: Calcium/calmodulin-dependent protein kinase type II subunit delta (CAMK2D, Homo sapiens, UniProt Q13557)

Compound	observed	mode	method	concentration	quantity	result
Cc1nn(C)cc1-c1nc2c(N3CCN(Cc4ccc(Cl)cc4)CC3)c(Cl)cnc2[nH]1	binding	–	competition with immobilised ligand	1 µM	remaining binding	94%
COc1ncccc1-c1cnn2ccc(N3CCN(C(=O)OC(C)C)CC3)nc12	binding	–	competition with immobilised ligand	1 µM	remaining binding	83%
Cn1cc(-c2cc(F)cc(N3CCn4c(cc5c4CCCC5)C3=O)c2CO)cc(Nc2ccc(N3CCN(C4COC4)CC3)cn2)c1=O	enzyme activity	inhibitor	–	0.1 µM	inhibition	11%
Cn1cncc1[C@@](O)(COc1ccc(C#N)cc1-c1ccc(OC(F)(F)F)cc1)c1ccc(C#N)cc1	cell-free assay	–	competition with immobilised ligand	1 µM	remaining binding	95%
CC(C)(C)c1cc(C=C(C#N)C#N)cc(Br)c1O	enzyme activity	inhibitor	–	0.5 µM	remaining activity	96%
Cn1cc(-c2cccc(N3CCc4c(sc5c4CC(C)(C)C5)C3=O)c2CO)cc(Nc2ccncn2)c1=O	enzyme activity	inhibitor	–	1 µM	inhibition	3%
Nc1ncc(-c2nc(N3CCOCC3)nc(N3CCOCC3)n2)c(C(F)F)n1	binding	–	competition with immobilised ligand	10 µM	remaining binding	66%
O=c1[nH]c2ccccc2n1C1CCN(Cc2ccc(-c3[nH]c4cc5ncnc5cc4nc3-c3ccccc3)cc2)CC1	cell-free assay	–	–	0.5 µM	remaining signal	97.7%
